The target of test [1] is T1, Adenosine deaminase (Bos taurus, UniProt P56658).
T1 sequence (P56658 whole entry): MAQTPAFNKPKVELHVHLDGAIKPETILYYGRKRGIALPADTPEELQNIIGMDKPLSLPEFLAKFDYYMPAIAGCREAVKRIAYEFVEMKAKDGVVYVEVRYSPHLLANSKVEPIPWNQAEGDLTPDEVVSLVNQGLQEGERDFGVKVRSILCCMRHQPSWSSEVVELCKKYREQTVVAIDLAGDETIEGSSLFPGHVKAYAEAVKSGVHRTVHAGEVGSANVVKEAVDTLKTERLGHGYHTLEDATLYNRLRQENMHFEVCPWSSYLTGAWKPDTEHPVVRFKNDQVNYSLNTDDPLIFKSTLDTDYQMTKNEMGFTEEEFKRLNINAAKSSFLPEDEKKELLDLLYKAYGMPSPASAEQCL
As to the kind of experiment: Compound was tested for the inhibition of Adenosine deaminase from calf intestine.

For test [2], the system named is L1210. As to the kind of experiment: Compound was tested for its antitumor activity to inhibit 50% of tumor cell growth in mouse leukemia L1210 cell lines. The test is classed as functional. The conditions noted are these: read-out: ID50 (the source's name). A digest of the protocol: (§1)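 L1210 and P388 murine leukemia cells were kept in RPMI 1640 with 10% fetal calf serum, penicillin and streptomycin, plus 1 mM β-mercaptoethanol added at 1% (L1210) or 2% (P388). Stocks were 1 mg/mL in 5% DMSO, diluted in water (0.5% DMSO at the top dose). Cells were plated at 3×10^4/mL and treated immediately for 72 h, then Coulter-counted as % of control; IC50 was taken from concentration–response curves.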

Test [3] relates to P388. In words: Compound was tested for its antitumor activity to inhibit 50% of tumor cell growth in mouse leukemia P388 cell lines. Format: functional. The note with it: read-out: ID50 (the source's name). A digest of the protocol: as §1
In test [4] the target is T1, Adenosine deaminase. As to the kind of experiment: Compound was tested for the inhibition of Adenosine deaminase from calf intestine; NA indicates not active.

pIC50, pKi: −log10 of the molar value. Where only a bound is given, the exact number is not on record here.

Among the data in ChEMBL document CHEMBL1125590, “Purine and 1-deazapurine ribonucleosides and deoxyribonucleosides: synthesis and biological activity” (J Med Chem, 1991) are Ki and IC50 values, retold here.

On to `OC[C@H]1O[C@@H](n2cnc3c(NO)ccnc32)[C@H](O)[C@@H]1O`, for which the pKi in test [1] is 5.92. The pIC50 is 5.28 in test [2] and 5.31 in test [3].

As to `OC[C@H]1O[C@@H](n2cnc3/c(=N\O)[nH]cnc32)[C@H](O)[C@@H]1O`, the pIC50 in test [2] is 5.51; in test [3], 5.80.

The molecule `OC[C@H]1O[C@@H](n2cnc3c(NO)ccnc32)C[C@@H]1O` gave a pKi in test [1] of 6.57. Further, the results for the pIC50 in test [2] and in test [3] were less than 4.00 and 4.17, respectively.

For `O=[N+]([O-])c1ccnc2c1ncn2[C@H]1C[C@H](O)[C@@H](CO)O1`, the Ki entry in test [4] is “Not Active”. Further, the pIC50 in test [2] was 4.83; in test [3], 4.69.

`Cc1ccc(C(=O)OC[C@H]2O[C@@H](n3cnc4c(NO)cc(Cl)nc43)C[C@@H]2OC(=O)c2ccc(C)cc2)cc1`: the Ki entry in test [4] was “Not Active”. The pIC50 in test [2] is 5.32; in test [3] it was 5.37.

For `Cc1ccc(C(=O)OC[C@H]2O[C@@H](n3cnc4c(NO)nc(Cl)nc43)C[C@@H]2OC(=O)c2ccc(C)cc2)cc1`, the Ki result in test [4] is “Not Active”. Besides, the pIC50 in test [2] is 5.31; in test [3], 4.98.

On to `Cc1ccc(C(=O)OC[C@H]2O[C@@H](n3cnc4c(NO)ccnc43)C[C@@H]2OC(=O)c2ccc(C)cc2)cc1`, for which the negative-log Ki (pKi) in test [1] was 5.28. The results for the pIC50 in test [2] and in test [3] were 4.65 and 4.77, respectively.

With `OC[C@H]1OC(n2cnc3c(NO)nc(Cl)nc32)[C@H](O)[C@@H]1O` (stereo partly specified), the Ki result in test [4] is “Not Active”. For the same molecule, the pIC50 was 4.03 in test [2] and 4.12 in test [3].

As to `O=[N+]([O-])c1cc(Cl)nc2c1ncn2C1O[C@H](CO)[C@@H](O)[C@H]1O` (stereo partly specified), in test [4], the Ki entry is on record as “Not Active”. Further, the pIC50 was 6.05 in test [2] and 5.82 in test [3].

Turning to `OC[C@H]1OC(n2cnc3c(NO)cc(Cl)nc32)[C@H](O)[C@@H]1O` (stereo partly specified), the pKi in test [1] was 4.16. Moreover, the pIC50 was 4.04 in test [2] and 4.22 in test [3].

As to `Nc1ncnc2c1ncn2[C@@H]1O[C@H](CO)[C@@H](O)[C@@H]1O` [VIDARABINE], the pIC50 was 4.66 in test [2] and 4.77 in test [3].
